Only some compounds are listed: those with a hit (about 2.6% of all), similar ones and a draw of the others.
IMP-1 inhibitor: IMP-1 metallo-beta-lactamase inhibitors, primary screen, biochemical, epi-absorbance readout, Pseudomonas aeruginosa enzyme; purified IMP-1, nitrocefin hydrolysis, epi-absorbance fluorescence; inhibition, % at 5.6 µM; hit rate 0.45% among 290,000; AID 1556, 2009;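 active = inhibition above the mean plus 3 SD of all compounds in the same screening run, cut at about 4.5% in these data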;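 note: 0% = IMP-1 with DMSO and 100% = DMSO wells lacking enzyme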
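Assay system: purified recombinant IMP-1 beta-lactamase. Input: IMP-1 0.2 nM before substrate addition. Buffer or medium: Zinc- and detergent-supplemented HEPES buffer, pH 7.1. Schedule: 25 °C, 15 min preincubation, 25 min reaction. Signal: Epi-absorbance fluorescence, 480 nm excitation, 530 nm emission. Evaluation: percent inhibition from optical density relative to buffer-blank wells.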
VIM-2 inhibitor: VIM-2 metallo-beta-lactamase inhibitors, primary screen, biochemical, epi-absorbance readout, Pseudomonas aeruginosa enzyme. hit rate 0.89% among 290,000. inhibition, % at 5.6 µM. purified VIM-2, nitrocefin hydrolysis, epi-absorbance fluorescence;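 active = inhibition above the mean of all tested compounds plus 3 SD, cutoff set per screening run, cut at about 7.5% in these data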;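 note: red hydrolysis product quenches plate fluorescence so inhibitors raise well fluorescence; 0% = enzyme with DMSO and 100% = DMSO without enzyme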
ASAP1 inh: inhibitors of human ASAP1 ArfGAP activity, primary screen, biochemical, fluorescence polarization. inhibition, % at 16.5 µM. ASAP1-stimulated ARF1 GTP hydrolysis, GDP FP detection. hit rate 0.19% among 360,000; in the data active = inhibition above about 25%;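 note: 0% = vehicle with enzyme and substrate and 100% = no enzyme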
PHOSPHO1 block: PubChem AID 1565; recombinant PHOSPHO1, absorbance phosphatase assay; inhibition, % at 13.3 µM; hit rate 1.1% among 290,000; in the data active = inhibition above about 60%
Target sequence (Q8TCT1 whole entry, looked up): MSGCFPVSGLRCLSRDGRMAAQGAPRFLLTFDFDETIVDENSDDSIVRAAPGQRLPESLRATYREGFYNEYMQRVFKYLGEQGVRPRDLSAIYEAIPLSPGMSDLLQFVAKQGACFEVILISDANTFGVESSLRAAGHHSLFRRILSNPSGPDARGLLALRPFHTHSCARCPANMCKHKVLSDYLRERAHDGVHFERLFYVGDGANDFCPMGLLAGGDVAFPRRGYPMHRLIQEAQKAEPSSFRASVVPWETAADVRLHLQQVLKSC
Calb FLC: C. albicans growth inhibition with fluconazole, primary screen, CaCi-2 strain, Alamar Blue fluorescence; C. albicans CaCi-2 + fluconazole, 48 h; growth inhibition, % (concentration not given with the values); hit rate 0.57% among 300,000;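 active = growth inhibition above about 58% in most replicates, limit read from the data, passing the limit was not always enough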;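 note: all wells also contain fluconazole at 8 µg/ml as a sub-toxic cotreatment; 0% = median of DMSO wells and 100% = median of geldanamycin control wells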
ARFGAP1 inh: inhibitors of rat ARFGAP1 GAP activity, primary screen, biochemical, fluorescence polarization, GDP tracer. inhibition, % at 16.5 µM. ADP-ribosylation factor GTPase-activating protein 1 (Rattus norvegicus), Q62848. hit rate 0.26% among 360,000. AID 651572, 2012. Arfgap1-stimulated ARF1 GTP hydrolysis, GDP FP detection;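 active = inhibition above a per-plate limit, mean inhibition of low control wells plus 3 SD, cut at about 25% in these data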;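 note: 0% = DMSO wells with enzyme and 100% = wells lacking Arfgap1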
Target sequence (Q62848 1-136 limits assumed): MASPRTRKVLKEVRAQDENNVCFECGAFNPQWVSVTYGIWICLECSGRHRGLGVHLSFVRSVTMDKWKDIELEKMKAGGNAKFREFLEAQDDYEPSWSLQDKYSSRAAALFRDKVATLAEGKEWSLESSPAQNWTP
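Assay system: Rat Arfgap1 GAP domain (His6, aa 1-136), purified enzyme | Buffer or medium: HEPES 25 mM pH 7.5, NaCl 150 mM, MgCl2, DTT | Schedule: GTP hydrolysis reaction 2 h at 25 °C | Signal: FP of antibody-bound GDP Alexa 633 tracer, ex 620/em 688 nm | Measure: Percent inhibition of Arfgap1-stimulated GTP hydrolysis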
Starred values were filed as active, the others as inactive; x = no result given.

SMILES	IMP-1 inhibitor	VIM-2 inhibitor	ASAP1 inh	PHOSPHO1 block	Calb FLC	ARFGAP1 inh
CC(O)c1n(C)c(Cl)c[n+]1C (configuration not stated)	2	-2	-2	79*	1	3
Cc1cc(C)nc(N2C(=O)CC(C(C)c3ccccc3)C2=O)n1 (configuration not stated)	9.3*	-1	2	0	-4	8
CN1CC2([N+](=O)[O-])CC=C(OCCO)C([N+](=O)[O-])(C1)C2 (configuration not stated)	-1	1	-3	-4	113*	9
Cc1nc(-[n+]2nc(-c3ccncc3)nn2-c2ccccc2)sc1C	x	x	-4	x	x	-6
Cc1cc(OCC(=O)N2CCOCC2)cc2oc(=O)c3ccccc3c12	-2	9.5*	7	-11	-5	13
COc1ccc(-n2ccnc(SCC(=O)NC3CCCCC3)c2=O)cc1	-4	-8	x	-10	10	x
O=C(N[C@H](C(=O)N1CCC[C@H]1C(=O)NC1CCCC1)C1CCCCC1)C1CC1	x	x	3	x	x	4
COc1ccc(C(=O)Nc2ccccc2C(=O)Nc2ccncc2)cc1	-3	-5	-7	63*	-11	4
CC(C)Nc1nc(NC(C)C)nc(N(C)n2cnnc2)n1	1	0	9	94*	-3	11
c1ccc(-c2nn3c(Cn4cnc5ccccc54)nnc3s2)cc1	-6	0	3	66*	33	9
CC1=C(C(=O)N(C(C)C)C(C)C)CC(CC(=O)NCc2ccco2)C(=O)N1Cc1ccc(C(C)(C)C)cc1 (configuration not stated)	x	x	-3	x	x	0
COc1cc(NC(=O)Cn2c(C)cc3ccccc3c2=O)cc(OC)c1OC	1	2	-13	6	5	-3
Cc1ccc2c(CN3CCN(Cc4ccccc4)CC3)cc(=O)oc2c1C	0	9.9*	-7	32	-12	-13
Cc1cccn2c(=O)c(C(=O)NCCCN3CCCCC3C)c(O)nc12 (configuration not stated)	-2	9.5*	-13	-126	-13	5
Cc1nnc(NC(=O)CSc2ncnc3c2cnn3-c2ccccc2C)s1	-2	-1	-4	28	85*	12
O=C(CSc1nnc(-c2ccccc2)o1)c1nnc(-c2ccccc2)o1	-3	-2	-9	94*	11	-10
COC(=O)c1cc2c(c3c4cc(F)ccc4n(C(=O)c4ccccc4)c13)C(=O)N(C1CCCCC1)C2	x	x	-2	x	x	1
CCOc1ccc(Nc2c3ccccc3nc3ccccc23)cc1	-3	9.6*	-14	-5	61	0
O=C(NNC(=O)c1cccc2ccccc12)c1ccc(Cl)cc1Cl	x	x	-3	x	x	0
COC(=O)[C@]12C[C@H](CC(=O)NCc3cccs3)C(=O)N(CCc3ccc(OC)c(OC)c3)C1=C[C@H](C(C)(C)C)O[C@@H]2C	x	x	-18	x	x	6
CCCc1cc2c(O)ccc(O)c2c(=O)o1	x	x	5	x	x	-3
COc1cc(/C=C2/C(=O)NN(c3ccc(Cl)cc3)C2=O)cc(OC)c1O	-7	-7	5	38	90*	-10
COc1ccc(N2CCN(C(=O)C3CCN(S(=O)(=O)c4ccc5c(c4)CC(C)N5C(=O)C4CC4)CC3)CC2)cc1 (configuration not stated)	x	x	4	x	x	14
COC(=O)C1=C(C)N(Cc2cccc(C(F)(F)F)c2)C(=NCc2ccccc2C(F)(F)F)NC1c1cccc(C(F)(F)F)c1 (configuration not stated)	x	x	-6	x	x	20
Cc1ccc(-c2c(C(=O)Nc3ccccc3C)c(C)[nH]c(=S)c2C#N)o1	5.7*	-4	1	-30	-18	11
CCCCc1c(Cc2ccccc2)ncn1CCc1ccccc1OC	x	x	1	x	x	4
COC(=O)c1ccc(NC(=O)c2cc3sccc3n2C)cc1	-2	1	7	-102	-8	2
COc1cc(OC)c2c(=O)c3c(C(=O)O)c(O)ccc3oc2c1	x	x	-9	x	x	-6
CN(C)S(=O)(=O)c1cccc(-c2nnc(SCc3cc(Cl)cc4c3OCOC4)n2N)c1	-6	-3	6	99*	1	3
O=C(NN1C(=O)CSC1=S)C(=O)NN1C(=O)CSC1=S	18*	4	-5	-50	41	-2

Bioassay records deposited in PubChem BioAssay by several laboratories.
